Assay results collected from several papers.
Each line is one published result; the experiments were not run side by side.
KIT D816V: Mast/stem cell growth factor receptor Kit (KIT, Homo sapiens, UniProt P10721, D816V)
KIT V559D/V654A: Mast/stem cell growth factor receptor Kit (KIT, Homo sapiens, UniProt P10721, V559D/V654A)
KIT A829P: Mast/stem cell growth factor receptor Kit (KIT, Homo sapiens, UniProt P10721, A829P)
KIT T670I/V559D: Mast/stem cell growth factor receptor Kit (KIT, Homo sapiens, UniProt P10721, T670I/V559D)
KIT: Mast/stem cell growth factor receptor Kit (KIT, Homo sapiens, UniProt P10721)
KIT D816H: Mast/stem cell growth factor receptor Kit (KIT, Homo sapiens, UniProt P10721, D816H)
KIT V559D: Mast/stem cell growth factor receptor Kit (KIT, Homo sapiens, UniProt P10721, V559D)

O=C(Nc1cccnn1)N1CCC(=Cc2cccc(Oc3ccc(C(F)(F)F)cn3)c2)CC1 — remaining binding (KIT D816V; cell-free assay, competition with immobilised ligand; 1 µM): 87%
CN(CCCC(F)(F)F)c1nccc(-c2cnn3ncccc23)n1 — remaining binding (KIT V559D/V654A; binding; 1 µM): 100%
CCN1CCN(Cc2ccc(C(=O)Nc3ccc(C)c(Oc4ccc5c(c4)CC(=O)N5)c3)cc2C(F)(F)F)CC1 — remaining binding (KIT A829P; binding, competition with immobilised ligand; 1 µM): 100%
Cc1cnc(Nc2ccc(C(=O)N3CCC(N4CCCC4)CC3)cc2)nc1-c1cc2ccccc2s1 — remaining binding (KIT T670I/V559D; binding, competition with immobilised ligand; 1 µM): 10%
COc1ncc2cc3ccccc3nc2c1C#N — remaining binding (KIT D816V; cell-free assay, competition with immobilised ligand; 5 µM): 95%
COc1cnc(Nc2cccc(S(N)(=O)=O)c2)nc1N1CCN(c2ccccc2)CC1 — remaining binding (KIT V559D/V654A; binding, competition with immobilised ligand; 1 µM): 97%
CN(C)c1nccc(-c2cnn3ncccc23)n1 — remaining binding (KIT; binding; 1 µM): 100%
COc1cnc(Nc2cccc(S(N)(=O)=O)c2)nc1N1CCN(c2ccccc2)C(=O)C1 — remaining binding (KIT; binding, competition with immobilised ligand; 1 µM): 98%
COc1cc(-c2cn(C3CCc4ccccc4N(CC(F)(F)F)C3=O)nn2)ccc1-n1ccc(C)n1 (stereo not drawn) — remaining binding (Mast/stem cell growth factor receptor Kit (KIT, Homo sapiens, UniProt P10721, L576P); cell-free assay, competition with immobilised ligand; 1 µM): 62%
N[C@H]1CCN(c2nccc(-c3cnn4ncccc34)n2)C1 — remaining binding (KIT D816H; binding; 1 µM): 64%
O=C(NCC1CCOCC1)c1n[nH]cc1NC(=O)c1c(F)cccc1F — remaining binding (KIT D816H; binding, competition with immobilised ligand; 1 µM): 69%
CO[C@@H](C)c1c(Nc2ccc([C@@H](N(C)C(=O)C3CCS(=O)(=O)CC3)C(F)(F)F)cc2)cnc2cc(Cl)nn12 — remaining binding (KIT T670I/V559D; cell-free assay, competition with immobilised ligand; 1 µM): 82%
CN1CCN(c2ccc(Nc3nccc(-c4cccc([N+](=O)[O-])c4)n3)cc2C(F)(F)F)CC1 — remaining binding (KIT V559D/V654A; binding; 10 µM): 0%
C[C@@H](c1ccc(-n2cnc3c(N)ncnc32)cc1)N1CCc2nn(C)c(Cc3ccccc3)c2C1=O — remaining binding (KIT D816V; binding, competition with immobilised ligand; 0.1 µM): 99%
O=C(c1ccc(Nc2ncc(Cl)c(-c3cc4ccccc4s3)n2)cc1)N1CCC(N2CCCC2)CC1 — remaining binding (KIT T670I/V559D; binding, competition with immobilised ligand; 1 µM): 17%
Cn1cc(Cl)c2c(Oc3c(F)cc(Nc4cc(Cl)nc(N)n4)cc3F)ccnc21 — remaining binding (KIT A829P; cell-free assay, competition with immobilised ligand; 0.1 µM): 63%
c1cnn2ncc(-c3ccnc(N4CCC45COC5)n3)c2c1 — remaining binding (Mast/stem cell growth factor receptor Kit, autoinhibited (KIT, Homo sapiens, UniProt P10721); binding; 1 µM): 56%
CCC(=O)N[C@H]1CC[C@@H](C(=O)N(C)c2ccc(-c3nc4ccccc4o3)cc2)C1 — remaining binding (KIT D816V; cell-free assay, competition with immobilised ligand; 1 µM): 86%
CC1CCCN1c1nccc(-c2cnn3ncccc23)n1 (stereo not drawn) — remaining binding (KIT V559D; binding; 1 µM): 100%
O=C(NCCCN1CCOCC1)c1ccc(Nc2nccc(-c3cc4ccccc4s3)n2)cc1 — remaining binding (KIT V559D; binding, competition with immobilised ligand; 1 µM): 26%
O=C(N[C@H]1CCCCC/C=C\C2C[C@@]2(C(=O)O)NC(=O)[C@@H]2C[C@@H](Oc3ccncc3)CN2C1=O)OC1CCCC1 (stereo partly drawn) — remaining binding (KIT V559D/V654A; binding, competition with immobilised ligand; 1 µM): 63%
C[C@@H]1CCN(c2nccc(-c3cnn4ncccc34)n2)C1 — remaining binding (KIT V559D; binding; 1 µM): 100%
Cc1cc(NC(=O)c2cccc(S(F)(F)(F)(F)F)c2)cc(-n2ccn3nc(-c4cccnc4)cc23)c1 — remaining binding (KIT; cell-free assay, competition with immobilised ligand; 1 µM): 89.5%
CC(C)(C)c1ccc(-c2nc(CBr)nn2-c2cccc(O)c2)cc1 — remaining binding (KIT D816V; cell-free assay, competition with immobilised ligand; 10 µM): 95%
